# Measured values pooled from the literature.
# Protocols differ between the studies behind these lines.
# CYP3A4: Cytochrome P450 3A4 (CYP3A4, Homo sapiens, UniProt P08684)
Structure (SMILES),tested on,assay,system,conditions,measurement,result
O=S(=O)(NNc1nnc(Cl)c2ccccc12)c1ccc(F)cc1,Vero,"cell growth or viability, MTT",,62.5 µg/mL,viability,88.2%
COc1ccc([C@@H]2CN(C(=O)[C@@H](O)CO)C[C@@]2(C)[C@@H](C)O)cc1OC1CN(c2ccc(C)cn2)C1,,,"human, plasma","oral, 1.5 mg, single dose, healthy volunteers",Vd/F,55.7 L
Cc1cc(Nc2cc(N3CCN(C)CC3)nc(/C=C/c3ccccc3)n2)n[nH]1,,,"human, plasma","oral, 60 mg/m², multiple doses, patients",Vd/F,699 L
CCNc1nc(Nc2ccc(F)c(Cl)c2)c2ccccc2n1,Vero,"cell growth or viability, MTT",,250 µg/mL,viability,20.6%
COC(=O)C1CCN(C(=O)c2ccc(N(CCCO)Cc3cnc4nc(N)nc(N)c4n3)cc2)CC1,CYP3A4,"enzyme activity, inhibitor, luciferase",,10 µM,inhibition,-2.09%
CC(C)(C)c1ccc(O)c(CN(Cc2cc(C(C)(C)C)ccc2O)C2CCC(NC(N)=O)CC2)c1 (stereo not shown),,,"male C57BL/6 mouse, plasma","intraperitoneal, 5 mg/kg, single dose",Cmax,1140 ng/mL
COC(=O)C1CCN(C(=O)c2cccc(NCc3cnc4nc(N)nc(N)c4n3)c2)CC1,"Cytochrome P450 1A2 (CYP1A2, Homo sapiens, UniProt P05177)","enzyme activity, inhibitor, luciferase",,10 µM,inhibition,-15.2%
COc1cc(C(=O)NC2CCN(C)CC2)c(F)cc1Nc1ncc(C(F)(F)F)c(Oc2cccc3c2C(=O)N(C)C3)n1,,,"human, plasma","oral, 10 mg, single dose, patients",Vd/F,873 L
COC(=O)C1CCN(C(=O)c2ccc(NCc3cnc4nc(N)nc(N)c4n3)cn2)CC1,CYP3A4,"enzyme activity, inhibitor, luciferase",,10 µM,inhibition,-7.93%
Cn1cnc2c1c(=O)n(CC(=O)Nc1c(Cl)cccc1Cl)c(=O)n2C,Vero,"cell growth or viability, MTT",,500 µg/mL,viability,25.3%
